T cruzi inh: T. cruzi replication inhibition; T. cruzi beta-gal in NIH3T3, luminescence, 90 h; inhibition, % (no concentration beside the values); actives 1.4% (n = 300,000); AID 1885;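 active = mean inhibition across valid replicates above about 55%, limit read from the data; inconclusive = mean below that limit but half or more replicates reach it; inactive = mean below it, under half of replicates reach it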;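 also: signal also drops with host cell toxicity which is not excluded here; higher percent means less beta-gal luminescence so fewer parasites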
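Test system: β-gal T. cruzi (Tulahuen C4) inside NIH/3T3 cells / Quantity: 5,000 cells/well / Measured by: luminescence from GalScreen with 0.05% NP40, read after 60 min / Medium: DMEM plus 2% FBS / Measure: parasite load inhibition, % / Reagent: Tulahuen C4 trypomastigotes, 5000/well / Schedule: co-culture of at least 90 h after 3 h attachment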
Beta cell apopt: blocks beta cell apoptosis; INS-1E cytokine-induced death, ATP luminescence, 48 h; percent of positive-control rescue, neutral wells zero; protection from apoptosis, % (no concentration beside the values); actives 0.8% (n = 300,000);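 active = Every replicate reaches about 75%, or at least half do and their mean reaches it too, limit read from the data; inconclusive = At least half of replicates reach the limit but their mean does not; inactive = Under half of replicates reach the limit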;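 also: higher means more ATP so stronger rescue from cytokine killing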
NLRP3 yeast inh: NALP3 inhibition in yeast | actives 0.39% (n = 330,000) | Yeast reconstituted NLRP3/ASC/caspase-1, beta-gal luminescence, 24 h | inhibition, % at 10 µM;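 active = inhibition of 50% or more; inactive = inhibition below 50%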
Calb FLC: C. albicans growth modulation with fluconazole | growth inhibition, % (no concentration beside the values) | C. albicans CaCi-2 + fluconazole, Alamar Blue growth, 48 h | actives 0.57% (n = 300,000) | AID 1979;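 active = growth inhibition above about 58% in most replicates, limit read from the data, passing the limit was not always enough; inconclusive = exactly half the replicates above a set limit; inactive = most replicates below a set limit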;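 also: all wells also contain fluconazole at 8 µg/ml as a sub-toxic cotreatment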
Mdm2 MdmX PPI: disrupts the human Mdm2-MdmX interaction. O15151+Q00987. SaOS-2 split-luciferase Mdm2/MdmX complementation, luminescence. inhibition, % at 8 µM. actives 3% (n = 330,000);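 active = inhibition of at least 50% at 8 µM in the primary screen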
Target sequence (O15151 whole entry, looked up): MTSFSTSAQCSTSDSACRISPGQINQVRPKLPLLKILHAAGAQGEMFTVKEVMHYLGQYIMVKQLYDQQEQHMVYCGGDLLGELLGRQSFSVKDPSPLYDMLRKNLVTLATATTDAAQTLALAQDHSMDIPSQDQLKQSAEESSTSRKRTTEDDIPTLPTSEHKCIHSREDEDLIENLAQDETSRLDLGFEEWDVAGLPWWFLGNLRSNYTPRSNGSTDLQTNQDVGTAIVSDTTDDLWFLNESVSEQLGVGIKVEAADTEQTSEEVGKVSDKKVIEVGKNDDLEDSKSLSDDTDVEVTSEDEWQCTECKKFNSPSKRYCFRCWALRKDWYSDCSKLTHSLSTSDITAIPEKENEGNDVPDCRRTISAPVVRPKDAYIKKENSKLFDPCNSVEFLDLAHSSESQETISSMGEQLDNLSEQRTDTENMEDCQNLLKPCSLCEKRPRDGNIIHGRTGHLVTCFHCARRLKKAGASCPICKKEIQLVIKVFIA
Target sequence (Q00987 whole entry, looked up): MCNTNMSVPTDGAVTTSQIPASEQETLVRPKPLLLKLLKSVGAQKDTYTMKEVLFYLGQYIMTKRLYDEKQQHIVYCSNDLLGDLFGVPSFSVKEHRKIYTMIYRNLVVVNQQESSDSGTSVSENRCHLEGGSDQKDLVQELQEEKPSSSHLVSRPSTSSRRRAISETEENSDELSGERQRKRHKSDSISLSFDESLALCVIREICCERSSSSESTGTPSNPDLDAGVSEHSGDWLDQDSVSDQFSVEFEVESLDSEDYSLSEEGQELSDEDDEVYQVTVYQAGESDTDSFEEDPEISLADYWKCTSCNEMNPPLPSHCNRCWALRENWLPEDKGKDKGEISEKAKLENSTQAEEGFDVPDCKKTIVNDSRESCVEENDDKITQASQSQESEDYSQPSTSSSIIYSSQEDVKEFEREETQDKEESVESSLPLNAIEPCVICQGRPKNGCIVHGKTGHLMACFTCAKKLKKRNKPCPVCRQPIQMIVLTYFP
CSC inhib: cancer stem cell inhibition. actives 1.1% (n = 300,000). inhibition, % at 7.5 µM. cancer stem cell-like cells viability, luminescence; in the data active = inhibition above about 75%; inconclusive = no clear call, values can overlap the other calls; tested in HMLE shEcad cells
Mdm2 MdmX conf: confirmation of human Mdm2/MdmX interaction inhibitors; shares compounds with Mdm2 MdmX PPI; Mdm2-MdmX binding, luminescent assay; inhibition, % at 8 µM; actives 55% (n = 10,000); in the data active = inhibition above about 40%
Full FLuc ctr: full-length luciferase inhibition in Mdm2/MdmX counter-screen; shares compounds with Mdm2 MdmX PPI; SaOS-2 full-length luciferase counterscreen, luminescence; inhibition, % at 8 µM; actives 77% (n = 6,200); AID 504607;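 active = mean inhibition at 8 µM reaching about 37%, which flags the compound as non-specific, limit read from the data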;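 also: p53-null SaOS-2 cells with luciferase driven by a doxycycline-inducible promoter; compound on cells about two nights before reading with doxycycline added after day one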
Of the large screens only hits and unclear results are named; the others gave an inactive call (follow-up assays come after a bar, where shown). Shown are actives, neighbours in structure and some others; about 5.3% of the full set was active somewhere.

COc1ccc([C@H](NC(=O)OC(C)(C)C)C(=O)OC(C)(C)C)cc1	none (no result: T cruzi inh, Calb FLC)
CC1(C)C(Cl)C(=O)C(C(=O)c2ccccc2)C(=O)C1Cl (centres undefined)	none
COc1ccccc1NC(=O)c1sc2ncn(CC(=O)Nc3ccccc3)c(=O)c2c1C	Mdm2 MdmX PPI 54.9 (no result: CSC inhib) | Mdm2 MdmX conf inactive
CC1(C)CC(=O)C=C(NC2CCCCC2)C1	none
COCc1cc(C)nc(OCC(=O)N/N=C/c2ccc(-c3cc([N+](=O)[O-])ccc3Cl)o2)c1C#N	Mdm2 MdmX PPI 68.9 | Mdm2 MdmX conf inactive
Cc1ccc(NC(=O)c2cc(N3CCOCC3)nc3ccccc23)cc1	Mdm2 MdmX PPI 55 | Mdm2 MdmX conf inactive | Full FLuc ctr 45
Cc1ccc(-c2nc(C(Cl)Cl)c3ccccc3n2)cc1	Beta cell apopt 93.7, Mdm2 MdmX PPI 95.5, CSC inhib 132.2 | Mdm2 MdmX conf 48.8 | Full FLuc ctr inactive
COc1ccccc1N=c1oc2c(OC)cccc2cc1C(=O)NCc1ccco1	Mdm2 MdmX PPI 51 | Mdm2 MdmX conf inactive
COc1cc(C(=O)NCc2ccccn2)ccc1OCc1c(C)noc1C	none
CCOC(=O)C1=C(C)N=c2s/c(=C\c3ccc(O)c([N+](=O)[O-])c3)c(=O)n2C1c1ccccc1OC (centres undefined)	none
CCN(c1ccccc1)S(=O)(=O)c1ccc(NC(=O)c2nc(S(C)(=O)=O)ncc2Cl)cc1	Beta cell apopt 98, Mdm2 MdmX PPI 99, CSC inhib 99 | Mdm2 MdmX conf 96 | Full FLuc ctr 51
CCOC(=O)c1sc(N)c(C(=O)OCC)c1COC(=O)C1CC(=O)N(Cc2ccco2)C1 (centres undefined)	none
CN1/C(=C/C(=O)c2nc(S(C)(=O)=O)ncc2Cl)C(C)(C)c2ccccc21	Mdm2 MdmX PPI 100, CSC inhib 111 | Mdm2 MdmX conf 100 | Full FLuc ctr 52
C[C@@H](NC(=O)c1[nH]cnc1C(=O)Nc1ccc(Cl)cc1)c1ccccc1	Mdm2 MdmX PPI 60.4 (no result: T cruzi inh, Calb FLC) | Mdm2 MdmX conf 45.0 | Full FLuc ctr 61.6
O=C(/C=C/c1ccco1)Nc1ccc(Oc2ccc(Cl)cc2)cc1	Mdm2 MdmX PPI 55 | Mdm2 MdmX conf 60 | Full FLuc ctr 40
COc1ccc(NS(=O)(=O)c2ccc(C)c(C(=O)NCc3cccnc3)c2)cc1	none (no result: CSC inhib)
O=C(O)C1CCC(=O)N1Cc1ccccc1Cl (centres undefined)	none (no result: T cruzi inh, Calb FLC)
CCOc1cc(/C=C2/NC(=O)N(CC(=O)Nc3cccc(C)c3)C2=O)ccc1OC	Mdm2 MdmX PPI 70 | Mdm2 MdmX conf 65 | Full FLuc ctr inactive
Cc1conc1NC(c1cccs1)c1ccc2cccnc2c1O (centres undefined)	Beta cell apopt 106, Calb FLC 87, Mdm2 MdmX PPI 63, CSC inhib 101 | Mdm2 MdmX conf 50 | Full FLuc ctr inactive
CCc1cccc(CC)c1-n1c(SCC(=O)N2CCc3ccccc3C2)nnc1-c1cccnc1	none
CCCCN1CC(O)=C(c2nc(-c3ccc(Br)cc3)cs2)C1=N	Mdm2 MdmX PPI 80 | Mdm2 MdmX conf 53 | Full FLuc ctr 63
O=C(NCCc1ccccc1)C1CCC(Cn2c(=O)c3ccccc3n(Cc3cccc(Cl)c3)c2=O)CC1 (centres undefined)	Mdm2 MdmX PPI 54 | Mdm2 MdmX conf inactive
CCO[C@H]1OC(C(=O)N2CCN(Cc3ccc4c(c3)OCO4)CC2)=C[C@@H](c2cn(C(C)=O)c3ccccc23)[C@@H]1CCCO	none
C/C(=N\NC(=O)c1cc(-c2cccs2)nc2ccccc12)c1ccccn1	Beta cell apopt 102.2, Calb FLC 95.0, Mdm2 MdmX PPI 79.7, CSC inhib 135.9 | Mdm2 MdmX conf 74.8 | Full FLuc ctr inactive
O=C(c1ccccc1Br)N1CCN(c2ccccn2)CC1	none
Cc1ccc(-c2[nH]c3cc(C(=O)NCCCn4ccnc4)ccc3c(=O)c2O)cc1	none
Cc1cccc(CN2C(=O)c3ccccc3S(=O)(=O)c3ccc(C(=O)NCCCN4CCCC4)cc32)c1	none (no result: Beta cell apopt, CSC inhib)
CC(NC(=O)/C(C#N)=C/c1ccc(Cl)c([N+](=O)[O-])c1)c1ccccc1 (centres undefined)	Mdm2 MdmX PPI 100 | Mdm2 MdmX conf 67 | Full FLuc ctr inactive
COc1ccc(C2=NOC(C(=O)NCc3ccco3)C2)cc1 (centres undefined)	none (no result: CSC inhib)
CCC(=O)N1CCN(c2ccccc2NC(=O)c2ccc([N+](=O)[O-])o2)CC1	none
O=C(/C=C/c1ccccc1)OCCCCN=C1NS(=O)(=O)c2ccccc21	none
Cc1cc(N(C)C)ccc1N=Nc1ccc2ncccc2c1	none
N=C(N)Cc1ccccc1Sc1ccccc1	none
Cc1cccc(COCC(Cc2ccccc2)N2CCN(C(=O)c3ccc(Cl)c(Cl)c3)CCC2=O)c1 (centres undefined)	none
COc1ccccc1-c1nnc(Sc2nc([N+](=O)[O-])nn2C)o1	T cruzi inh 58, Mdm2 MdmX PPI 78 | Mdm2 MdmX conf 99 | Full FLuc ctr 50
COc1ccc2cc3c(N)nn(C(=O)Cc4ccc(Cl)cc4)c3nc2c1	Mdm2 MdmX PPI 73.3 | Mdm2 MdmX conf 59.5 | Full FLuc ctr 47.8
O=C1NC(=O)/C(=C/c2ccc(-c3cc(C(=O)O)ccc3Cl)o2)S1	none
CCN(CC)CCN(C(=O)Cn1nnc(-c2ccc(OC)c(OC)c2)n1)C(C(=O)NC1CCCC1)c1ccc(F)cc1 (centres undefined)	Mdm2 MdmX PPI 74.7 | Mdm2 MdmX conf inactive
CCOc1cc(/C=C/C(=O)O)ccc1OCc1ccccc1	none
Cc1ccc(OCCOc2ccc(S(=O)(=O)N3CCCC3)cc2C(N)=O)cc1	none (no result: T cruzi inh, Calb FLC, CSC inhib)
Cc1nc(-c2nnc(SCC(=O)Nc3cc(Cl)cc(Cl)c3)n2C)cs1	none (no result: T cruzi inh)
Cc1nc(NCc2ccc3c(c2)OCO3)c2nnn(Cc3ccccc3)c2n1	Mdm2 MdmX PPI 77 | Mdm2 MdmX conf inactive | Full FLuc ctr 67
Cc1ccc(NC(=O)n2ccc(-c3ccc(-n4ccnc4)cc3)n2)cc1	none (no result: T cruzi inh, Beta cell apopt, Calb FLC, CSC inhib)
Cc1ccc(S(=O)(=O)N2CCOCC2)cc1C(=O)N(Cc1nnc(-c2ccccc2Cl)o1)C1CC1	none
O=CN/N=C/c1c(O)ccc2ccccc12	Mdm2 MdmX PPI 50.4 | Mdm2 MdmX conf inactive
Cc1cccc(COCC(Cc2ccccc2)N2CCN(C(=O)c3cccc(C)c3)CCC2=O)c1 (centres undefined)	none
Cn1c(=O)n(C)c2cc(/C=C3/NC(=O)N(Cc4ccccc4)C3=O)ccc21	Mdm2 MdmX PPI 51 | Mdm2 MdmX conf inactive | Full FLuc ctr 88

Screening data as filed in PubChem.
